# In paper PMC4059944 (Nature, 2014):
# “And” between values parts separate entries of the source, which are not always exact repeats. Equal entries are not always repeated.
# B1: Ctf4 N-terminal deletion (Ctf4CTD, aa 461-927) (domain or fragment)
# chain: THSFPISLANTGKFRYMPFSPAGTPFGFTDRRYLTMNEVGYVSTVKNSEQYSITVSFFDVGRFREYHFEDLFGYDLCFLNEKGTLFGQSKTGQIQYRPHDSIHSNWTKIIPLQAGERITSVAATPVRVIVGTSLGYFRSFNQFGVPFAVEKTSPIVALTAQNYRVFSVHYSQFHGLSYSLSELGTSSKRYYKRECPLPMSLPNINSDMKKDANLDYYNFNPMGIKSLFFSSYGDPCIFGSDNTLLLLSKWRSPEESKWLPILDSNMEIWKMSGGKETTDIHVWPLALAYDTLNCILVKGKHIWPEFPLPLPSEMEIRMPVFVKSKLLEENKAILNKKNEIGADTEAEEGEEDKEIQIPVSMAAEEEYLRSKVLSELLTDTLENDGEMYGNENEVLAALNGAYDKALLRLFASACSDQNVEKALSLAHELKQDRALTAAVKISERAELPSLVKKINNIREARYEQQLK
# B2: Pol1NTD (Pol1-NTD-ProteinA: N-terminal region of Pol1, residues 1 to 351, fused to Protein A) (domain or fragment)
# chain: MSSKSEKLEKLRKLQAARNGTSIDDYEGDESDGDRIYDEIDEKEYRARKRQELLHDDFVVDDDGVGYVDRGVEEDWREVDNSSSDEDTGNLASKDSKRKKNIKREKDHQITDMLRTQHSKSTLLAHAKKSQKKSIPIDNFDDILGEFESGEVEKPNILLPSKLRENLNSSPTSEFKSSIKRVNGNDESSHDAGISKKVKIDPDSSTDKYLEIESSPLKLQSRKLRYANDVQDLLDDVENSPVVATKRQNVLQDTLLANPPSAQSLADEEDDEDSDEDIILKRRTMRSVTTTRRVNIDSRSNPSTSPFVTAPGTPIGIKGLTPSKSLQSNTDVATLAVNVKKEDVVDPETDT
# B3: Ctf4: full-length yeast Ctf4 protein (protein)
# chain: MVSVIDKLVFDFGGKTLVSLAPDNNTLCVANKNGLTKILKTNNPEEEPETLDSSKLVSSIKCYSNSHFLMTTMQGDALRYNIDSSQEELLARFALPLRDCCVIHSGKMAVFGGDDLELILLELDDETHKKHAIKIDEQVSQISYNSQMNILAVSMINGKVQIFSLTSTIPNKVHELNDYIVANSYDDTHRDKILSNMMDDIDKDNDNDLSETADPDENNVADPEFCAANRICTRVAWHPKGLHFALPCADDTVKIFSIKGYSLQKTLSTNLSSTKAHFIDLQFDPLRGTYIAAVDLNNKLTVWNWETSEIHYTREFKRKITNIAWKIQADSKTLDLVLGTWSGSIAIVQNLAESVVSNIPDQSVAESSTKHGLFVDSESDLENLEGNDDINKSDKLFSDITQEANAEDVFTQTHDGPSGLSEKRKYNFEDEEDFIDDDDGAGYISGKKPHNEHSYSRVHKTHSFPISLANTGKFRYMPFSPAGTPFGFTDRRYLTMNEVGYVSTVKNSEQYSITVSFFDVGRFREYHFEDLFGYDLCFLNEKGTLFGQSKTGQIQYRPHDSIHSNWTKIIPLQAGERITSVAATPVRVIVGTSLGYFRSFNQFGVPFAVEKTSPIVALTAQNYRVFSVHYSQFHGLSYSLSELGTSSKRYYKRECPLPMSLPNINSDMKKDANLDYYNFNPMGIKSLFFSSYGDPCIFGSDNTLLLLSKWRSPEESKWLPILDSNMEIWKMSGGKETTDIHVWPLALAYDTLNCILVKGKHIWPEFPLPLPSEMEIRMPVFVKSKLLEENKAILNKKNEIGADTEAEEGEEDKEIQIPVSMAAEEEYLRSKVLSELLTDTLENDGEMYGNENEVLAALNGAYDKALLRLFASACSDQNVEKALSLAHELKQDRALTAAVKISERAELPSLVKKINNIREARYEQQLK
# Legend:
# Ctf4CTD [1] = experiment: Fluorescence polarization; format: binding, yeast (S. cerevisiae); conditions: fluorescence anisotropy, 25°C, 20 mM HEPES pH 7.2, 140 mM KCl, 5% (w/v) glycerol; 40 nM (Sld5) or 50 nM (Pol1) fluorescein-labeled peptide; mean of three independent experiments
# Ctf4CTD [2] = experiment: X-ray crystallography of Ctf4CTD crystals soaked with peptide; format: binding, yeast (S. cerevisiae); conditions: soaked 24 hours at 19 °C
# [3] = target: the molecule itself; experiment: negative-stain single-particle electron microscopy
# [4] = target: T1, GINSPsf1ΔC (Strep III-tagged, for electron microscopy) (S. cerevisiae, UniProt Q12146 1-194; Q12488 1-164; P40359 1-213; Q03406 1-294); experiment: negative-stain single-particle electron microscopy
# T1 sequence 1: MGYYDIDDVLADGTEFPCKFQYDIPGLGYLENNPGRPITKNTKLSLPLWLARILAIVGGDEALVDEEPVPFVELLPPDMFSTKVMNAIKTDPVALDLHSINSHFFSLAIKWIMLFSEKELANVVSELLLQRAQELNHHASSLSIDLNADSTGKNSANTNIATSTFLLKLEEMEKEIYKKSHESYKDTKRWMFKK
# T1 sequence 2: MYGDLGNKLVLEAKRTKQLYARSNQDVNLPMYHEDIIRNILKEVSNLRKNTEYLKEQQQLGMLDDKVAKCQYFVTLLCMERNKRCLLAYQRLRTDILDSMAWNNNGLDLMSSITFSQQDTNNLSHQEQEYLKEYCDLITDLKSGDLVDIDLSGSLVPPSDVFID
# T1 sequence 3: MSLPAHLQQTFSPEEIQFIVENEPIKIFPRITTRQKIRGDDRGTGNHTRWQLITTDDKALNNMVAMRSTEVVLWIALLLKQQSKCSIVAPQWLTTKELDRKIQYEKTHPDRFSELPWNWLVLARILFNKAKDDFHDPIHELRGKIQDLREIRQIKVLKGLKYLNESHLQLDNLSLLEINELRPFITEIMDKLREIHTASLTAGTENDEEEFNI
# T1 sequence 4: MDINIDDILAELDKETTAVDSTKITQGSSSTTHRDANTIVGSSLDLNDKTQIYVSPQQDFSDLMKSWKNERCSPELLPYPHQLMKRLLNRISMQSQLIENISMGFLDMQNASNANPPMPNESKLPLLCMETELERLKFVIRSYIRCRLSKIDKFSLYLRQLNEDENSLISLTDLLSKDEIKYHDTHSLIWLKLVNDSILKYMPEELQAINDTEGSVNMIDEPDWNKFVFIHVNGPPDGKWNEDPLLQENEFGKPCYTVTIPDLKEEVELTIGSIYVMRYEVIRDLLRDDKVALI
# [5] = target: T2, Ctf4CTD (yeast Ctf4 amino acids 471 to 927) (S. cerevisiae, UniProt Q01454 471-927); experiment: pull-down
# T2 sequence: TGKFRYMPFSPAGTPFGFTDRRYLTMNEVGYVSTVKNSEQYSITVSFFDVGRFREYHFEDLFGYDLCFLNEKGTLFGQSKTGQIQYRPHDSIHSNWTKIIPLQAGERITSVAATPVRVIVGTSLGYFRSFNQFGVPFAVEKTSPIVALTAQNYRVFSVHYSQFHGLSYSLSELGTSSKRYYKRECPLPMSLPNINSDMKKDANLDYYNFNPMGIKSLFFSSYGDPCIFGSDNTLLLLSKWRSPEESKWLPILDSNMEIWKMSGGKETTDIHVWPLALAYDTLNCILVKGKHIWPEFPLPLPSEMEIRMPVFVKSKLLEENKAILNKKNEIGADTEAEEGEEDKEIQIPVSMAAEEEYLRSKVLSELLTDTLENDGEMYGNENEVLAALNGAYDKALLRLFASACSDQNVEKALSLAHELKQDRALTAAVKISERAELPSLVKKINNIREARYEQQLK
# [6] = target: T2, Ctf4CTD (yeast Ctf4 amino acids 471 to …); experiment: native MS
# Ctf4CTD trimer = experiment: Single-particle electron microscopy of Ctf4CTD complexes; format: binding, yeast (S. cerevisiae)
# [7] = target: B1; experiment: negative-stain single-particle electron microscopy
# [8] = Multi-angle laser scattering; format: physicochemical, yeast (S. cerevisiae); conditions: size exclusion chromatography - MALS
# Method in brief: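 Recombinant His-tagged full-length yeast Ctf4, expressed in E. coli BL21(DE3)-CodonPlus (1 mM IPTG, 37°C, 2 h), purified by Ni-NTA, Mono Q ion exchange and Superdex 200 gel filtration. About 100 μg loaded onto an HPLC size-exclusion column equilibrated in 150 mM NaCl, 20 mM Tris pH 8.0, 1 mM DTT. Eluate read by 8-angle light scattering and refractive index detectors.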
# CMG helicase = conditions: yeast cells; cited from earlier work
molecule,measurement,setting,value
1- MDINIDDILAELDKETTAV -19 [Ctf4-binding sequence of Sld5],tighter association with Ctf4 compared to Pol1 (fold),Ctf4CTD [1],~ 5 fold
137-IDNFDDILGEFES-149 [Pol1 peptide],occupancy of binding sites in Ctf4CTD trimer crystal,Ctf4CTD [2]; open crystal form,occupies each of the two binding sites available in this crystal form
same,conformational change in helical domain of Ctf4CTD on binding,Ctf4CTD [2],does not induce an appreciable conformational change in the helical domain of Ctf4CTD
MDINIDDILAELDKETTAV [Sld5],mode of interaction with Ctf4,Ctf4CTD [2]; compared with Ctf4-binding motif of Pol1,near-identical mode of interaction
B1,stoichiometry N,[3],3
same,binding result,[4],binds
MDINIDDILAEADKETTAVD (domain or fragment) [GST-Sld5 (1-20) L12A],binding result,[5],binds
IDNFDDILGEFES [Pol1 peptide 137-IDNFDDILGEFES-149],stoichiometry N,[6],1 peptides per Ctf4CTD trimer and 2 peptides per Ctf4CTD trimer and 3 peptides per Ctf4CTD trimer
B2,Ctf4CTD - GINS - Pol1NTD complexes observed,"Ctf4CTD trimer; reconstituted hetero-assemblies, Pol1 residues 1 to 351 fused to Protein A","varied stoichiometries, with partial or full occupancy of the Ctf4 trimer"
same,Ctf4CTD - Pol1NTD complex observed,"Ctf4CTD trimer; reference-free class averages, box size 448 Å",ring-shaped core linked to one mobile globular density
same,binding result,[7],binds
MDINIDAILAELDKETTAVD (domain or fragment) [GST-Sld5 (1-20) D7A],binding result,[5],binds
MDINIDDILAELDKETTAVD (domain or fragment) [GST-Sld5 (residues 1 to 20)],binding result,[5],binds
MDINIDDILAELDKETTAV [Sld5 peptide 1-MDINIDDILAELDKETTAV-19],stoichiometry N,[6],1 peptides per Ctf4CTD trimer and 2 peptides per Ctf4CTD trimer and 3 peptides per Ctf4CTD trimer
B3,oligomeric state in solution (MALS),[8],stable homotrimers in solution
same,oligomeric state in solution (MALS),[8]; listed as full-length Ctf4,stable trimer in solution
same,salt concentration resisted by association of Ctf4 with CMG,CMG helicase,≥ 700 mM
